# MEKK2 WT-MEK5 = raises or lowers MEK5 binding to wildtype human MEKK2 PB1 domain; actives 1.1% (n = 290,000); bead flow cytometry, Alexa488-MEK5 binding to MEKK2 WT; actives lie on both sides; binding response (% of control), % at 10 µM; Q9Y2U5; in the data active = binding response below about 67% or above about 130%
# MEKK2 mut-MEK5 = signal of MEK5 binding to mutant human MEKK2 PB1 domain; bead flow cytometry, Alexa488-MEK5 binding to MEKK2 mutant; percent response, % at 10 µM; actives 0.35% (n = 290,000); AID 1530; in the data active = percent response above about 24%, passing the limit was not always enough
# MEKK3 PB1 HTS = modulators (inhibitors or enhancers) of MEK5 binding to human MEKK3 PB1 domain; Q99759; bead-based flow cytometry, Alexa488-MEK5 binding to MEKK3; actives lie on both sides; 0 = blocked by unlabeled MEK5, 100 = vehicle; binding response (% of control), % at 10 µM; actives 1.4% (n = 290,000); AID 1529;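 active = binding response more than 3 SD above or below the average of its plate-row segment, actives on both sides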;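 also: Alexa488 bead fluorescence after subtracting the streptavidin-only scavenger bead signal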
# Target sequence (Q99759 whole entry, looked up, the tested form may be a part): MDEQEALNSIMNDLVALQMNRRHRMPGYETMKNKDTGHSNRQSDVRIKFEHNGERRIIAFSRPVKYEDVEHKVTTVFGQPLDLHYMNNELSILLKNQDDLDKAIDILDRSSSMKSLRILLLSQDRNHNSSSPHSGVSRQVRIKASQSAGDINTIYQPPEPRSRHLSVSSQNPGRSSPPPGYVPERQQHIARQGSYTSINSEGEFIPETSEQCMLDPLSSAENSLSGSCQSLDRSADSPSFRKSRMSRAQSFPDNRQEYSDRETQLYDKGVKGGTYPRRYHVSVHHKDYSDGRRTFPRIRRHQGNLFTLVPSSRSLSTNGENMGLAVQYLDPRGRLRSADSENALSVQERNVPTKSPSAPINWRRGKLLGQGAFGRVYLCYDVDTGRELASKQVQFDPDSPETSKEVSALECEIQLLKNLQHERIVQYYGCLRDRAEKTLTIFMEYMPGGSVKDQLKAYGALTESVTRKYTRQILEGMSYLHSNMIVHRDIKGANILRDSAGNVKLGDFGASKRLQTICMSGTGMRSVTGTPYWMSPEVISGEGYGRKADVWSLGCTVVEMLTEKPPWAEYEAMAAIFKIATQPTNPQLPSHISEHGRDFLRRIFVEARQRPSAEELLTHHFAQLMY
# Lipid droplet = hepatic lipid droplet formation modulation. AML12 mouse hepatocytes, oleate lipid droplets, BODIPY imaging. inhibition, % at 6.5 µM. actives 0.4% (n = 240,000);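 active = lipid droplet intensity inhibited by at least 50%, with more than 500 cells counted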
#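 Test system: AML12 mouse liver cells; schedule: overnight exposure; technique: high-content imaging of BODIPY-stained droplets and DAPI nuclei; read-out: % inhibition of corrected integrated BODIPY droplet signal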
# MEKK2wt confirm = raises or lowers MEK5 binding to wildtype human MEKK2, retest; AID 1892; shares compounds with MEKK3 PB1 HTS; actives 2.4% (n = 5,900); binding response (% of control), % at 10 µM; bead flow cytometry, Alexa488-MEK5 binding to MEKK2 WT; actives lie on both sides; in the data active = binding response below about 16% or above about 210%; inactive = in between
# MEKK2mut confirm = signal of MEK5 binding to mutant human MEKK2, retest; shares compounds with MEKK3 PB1 HTS; bead flow cytometry, Alexa488-MEK5 binding to MEKK2 mutant; percent response, % at 10 µM; actives 2% (n = 5,900); in the data active = percent response mostly above about 71%, no sharp cut-off; inactive = mostly below about 38%;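 also: higher means compound restores mutant binding toward wildtype level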
# MEKK3-MEK5 inh = confirmation of inhibitors of MEK5 binding to human MEKK3 | shares compounds with MEKK3 PB1 HTS | bead flow cytometry, Alexa488-MEK5 binding to MEKK3; hits give low values | binding response (% of control), % at 10 µM | actives 1.8% (n = 5,900) | AID 1894;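 active = binding response below 72% of control, or above a set upper limit, though filed actives all read lower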;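 also: 100% = DMSO only wells and 0% = binding blocked by excess unlabeled MEK5; lower values mean stronger disruption of MEK5 binding to MEKK3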
# Active calls of the source: *; nt = not tested or not shown; [ ] = remark or other dose. The list is not random: actives were taken first. Their share in the collection is about 2.6%.
SMILES,MEKK2 WT-MEK5,MEKK2 mut-MEK5,MEKK3 PB1 HTS,Lipid droplet,MEKK2wt confirm,MEKK2mut confirm,MEKK3-MEK5 inh
O=C(c1ccc([N+](=O)[O-])cc1)N(c1ccccn1)c1ccccn1,93.0,-4.0,94.0,-2.1,nt,nt,nt
COc1ccccc1CNC(=O)c1ccc(OCc2c(C)noc2C)c(OC)c1,1.0*[inhibitor],-42.0,2.0*[inhibitor],7.4,105.0,1.0,102.0
CCC[C@@H]1C[C@@H](C(=O)N[C@@H](C2O[C@H](SC)[C@H](O)[C@@H](O)[C@H]2O)[C@H](C)Cl)N(C)C1 (stereo partly drawn),54.0,1.0,50.0*[inhibitor],1.8,97.0,-6.0,101.0
O=C(CCc1nnc2ccc(N3CCCC3)nn12)Nc1cc(F)ccc1F,100.0,0.0,101.0,-12.3,nt,nt,nt
O=C1CCCN1CCCNC(=S)Nc1ccc(Br)cc1Cl,92.0,-7.0,87.0,-3.7,nt,nt,nt
CCN(CC)CCNC(=O)c1ccc(NC(=O)c2cccc(S(=O)(=O)N3c4ccccc4CC3C)c2)cc1 (stereo not drawn),174.0*,37.0*,105.0,-11.2,135.0,20.0,108.0
CC(=O)c1ccc(N2CCN(S(=O)(=O)c3c(C)[nH]c(C)c3C(=O)N3CCCCC3)CC2)cc1,104.0,0.0,100.0,10.0,nt,nt,nt
Cc1ccc(N/C(CSC(N)=O)=N/S(=O)(=O)c2ccccc2)cc1,116.0,4.0,125.0*,2.2,99.0,-2.0,105.0
Cc1[nH]c2ccccc2c1-c1csc(NC(=O)CSCCO)n1,106.0,0.0,104.0,-9.9,nt,nt,nt
Cc1ccccc1NC(=O)Cc1nc(COC(=O)CNS(=O)(=O)c2cccc(Br)c2)cs1,100.0,-1.0,98.0,-1.5,nt,nt,nt
Cc1ccc(CNC(=O)C2CC(=O)N(CCC(C)C)C2)cc1 (stereo not drawn),8.0*[inhibitor],-45.0,5.0*[inhibitor],8.4,99.0,-8.0,99.0
COc1ccccc1C(=O)NC1CCN(C(=O)Nc2ccc(F)cc2)CC1,92.0,-6.0,93.0,-2.4,nt,nt,nt
Cc1ccc(S(=O)(=O)N2CCCOC2)cc1,84.0,-8.0,79.0*[inhibitor],5.5,105.0,8.0,102.0
CCn1cc(Br)c(C(=O)NCc2ccco2)n1,65.0,-25.0,43.0*[inhibitor],-18.7,101.0,-3.0,101.0
N#Cc1c2n(c(=S)n(-c3ccccc3)c1=O)CCCCC2,94.0,-7.0,98.0,0.7,nt,nt,nt
CCOC(=O)c1ccc(NC(=O)COc2ccc(S(=O)(=O)N3CCCC3)cc2)cc1,101.0,-1.0,107.0,-0.2,nt,nt,nt
CC(C)(C)c1cc(C(=O)O)nn1-c1ccccc1,3.0*[inhibitor],-26.0,2.0*[inhibitor],1.4,97.0,-4.0,96.0
CC(C)(C)NC(=O)c1oc2ccccc2c1COc1ccccc1,102.0,-1.0,69.0*[inhibitor],11.6,103.0,-12.0,97.0
CCOC(=O)NCc1ccccc1,97.0,-6.0,103.0,-4.9,nt,nt,nt
O=C(CC1C(=O)NCCN1CC1CCCCC1)NCCc1ccc(F)cc1 (stereo not drawn),139.0*,-3.0,112.0,-24.9,138.0,57.0,108.0
Cc1ccc(C)n1-c1ccc(C(=O)NN)s1,98.0,-3.0,96.0,-8.9,nt,nt,nt
COc1ccccc1NC(=O)c1ccc(NC(=O)CN2CCCC2)cc1,101.0,-1.0,103.0,0.6,nt,nt,nt
COc1ccc(NC(=O)c2c3c(nc4ccccc24)CCN(Cc2ccccc2)C3)c(OC)c1,88.0,-1.0,75.0*[inhibitor],1.7,113.0,15.0,106.0
O=C1c2ccccc2S(=O)(=O)N1CC(O)Cn1ccc2ccccc21 (stereo not drawn),31.0*,81.0*,97.0,7.0,87.0,-3.0,100.0
C=CC[C@H]1CC(Cc2ccccc2)=C[C@H](CC=C)N1,99.0,-1.0,98.0,2.5,nt,nt,nt
SMILES,MEKK2 WT-MEK5,MEKK2 mut-MEK5,MEKK3 PB1 HTS,Lipid droplet,MEKK2wt confirm,MEKK2mut confirm,MEKK3-MEK5 inh
COc1ccc(-c2nc(-c3cccc(C)c3)nc(N3CCN(C)CC3)c2C#N)cc1,144.0,32.0*,107.0,nt,149.0,38.0,108.0
CCN(CC)CCCCN1c2ccccc2Sc2ccccc21,136.0*,12.0,109.0,-11.8,138.0,26.0,109.0
COc1ccc2c(Cl)c(C(=O)N/N=C3\CCCC(=O)C3)sc2c1,94.0,0.0,100.0,20.7,nt,nt,nt
CCN(CC)CCN(C(=O)c1ccc(Br)s1)c1nc2cc3c(cc2s1)OCO3,125.0,14.0,104.0,5.0,nt,nt,nt
Cc1cc(C)c2c(n1)sc1c(O)cc(=O)[nH]c12,114.0,8.0,122.0*,-0.2,112.0,12.0,107.0
S=C(Nc1ccccc1Cl)NC1CCN(Cc2ccccc2)CC1,101.0,-1.0,69.0*[inhibitor],-3.4,100.0,6.0,101.0
COc1ccc(C(C)=O)cc1COC(=O)c1ccc2ccccc2n1,107.0,-1.0,129.0*,-8.5,102.0,3.0,102.0
COc1ccc(C)cc1Nc1n[n+](-c2ccccc2)c(-c2cc(OC)c(OC)cc2Br)s1,134.0*,26.0*,103.0,-12.4,154.0,40.0,109.0
CCCCn1c(NCc2ccccc2NS(=O)(=O)c2ccc(C)cc2)nc2ccccc21,114.0,-2.0,96.0,nt,nt,nt,nt
Cc1ccc(NS(=O)(=O)c2c(C(=O)N3CCCC3)c(C)n(C)c2C)cc1,102.0,0.0,100.0,-13.4,nt,nt,nt
COc1ccc(-c2n[nH]c(C)c2-c2cscn2)c(O)c1,130.0,29.0,133.0*,-0.5,101.0,-12.0,98.0
CC(C)(c1ccccc1)c1ccc(OCCCNCCO)cc1,145.0*,13.0,108.0,21.1,134.0,27.0,109.0
COC(=O)/C=C1\S/C(=N/N=C/c2ccccc2)NC1=O,107.0,1.0,139.0*,16.1,94.0,-5.0,97.0
CCC1SC2=NC(C)=C(C(=O)OCCOC)C(/C=C/c3ccccc3OC)N2C1=O (stereo not drawn),116.0,5.0,124.0*,nt,95.0,-6.0,100.0
C=C(C)c1cccc(C(C)(C)NC(=O)NCc2ccc(OC)c(OC)c2)c1,102.0,5.0,104.0,nt,nt,nt,nt
COC(=O)C(Cc1ccccc1)NC(=O)CCNC(=O)c1ccc(Br)cc1 (stereo not drawn),95.0,-6.0,98.0,-12.4,nt,nt,nt
C=CCOc1ccccc1CN1CCCC(CCC(=O)N(C)CCc2ccccn2)C1 (stereo not drawn),104.0,1.0,101.0,-19.0,nt,nt,nt
COc1ccc(OC)c(-c2nc(C(=O)NC3CCN(Cc4ccccc4)CC3)cc3c2[nH]c2ccccc23)c1,146.0*,24.0*,104.0,-22.1,153.0,40.0,111.0

# Screening data deposited in PubChem BioAssay by several laboratories.
